According to ChEMBL document CHEMBL3813689, “Discovery of Potent Benzofuran-Derived Diapophytoene Desaturase (CrtN) Inhibitors with Enhanced Oral Bioavailability for the Treatment of Methicillin-Resistant Staphylococcus aureus (MRSA) Infections” (J Med Chem, 2016):
pIC50: −log10 of the molar value. In brackets after ≈: the same amount, converted by molar mass. Activity calls are given as the source filed them. The calls are words filed in the database; no cut-off is given here.

Assays:
Staphylococcus aureus [1] = experiment: Inhibition of staphyloxanthin pigment formation in Staphylococcus aureus Newman after 48 hrs by spectrophotometric method; format: functional, organism-based
Procedure, shortened: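 Compounds as 20 mM DMSO stocks, serial 2-fold dilutions in DMSO; 40 µL added to 4 mL TSB culture, 37 °C for 48 h, in triplicate. Cells washed twice with PBS, pigment extracted with methanol, OD450 measured; IC50 from dose-response curve fit of OD data.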

Staphylococcus aureus [2] = experiment: Antibacterial activity against Staphylococcus aureus USA400 MW2 infected Balb/c mouse assessed as reduction of bacterial survival in kidney at 5.2 mg, ip bid administered for 4.5 days followed by bacterial infection measured after 5 days; format: functional
Procedure, shortened: (§1)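 Female BALB/c mice, 6–8 weeks. Compound in sterile water ip once and every 12 h for 108 h, total 50 or 200 mg/kg; water controls. Infected 12 h after first dose with 4 × 10^7 CFU USA400 MW2 (100 µL). Killed 5 days post infection; liver or kidney CFU counted on TSA after homogenising in PBS/0.1% Triton X-100. n = 13; two-tailed Mann-Whitney.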

Staphylococcus aureus [3] = experiment: Antibacterial activity against Staphylococcus aureus Mu50 infected Balb/c mouse assessed as reduction of bacterial survival in kidney at 5.2 mg, ip bid administered for 4.5 days followed by bacterial infection measured after 5 days; format: functional
Staphylococcus aureus [4] = experiment: Antibacterial activity against Staphylococcus aureus Mu50 infected Balb/c mouse assessed as reduction of bacterial survival in liver at 1.3 mg, ip bid administered for 4.5 days followed by bacterial infection measured after 5 days; format: functional
Staphylococcus aureus [5] = experiment: Antibacterial activity against Staphylococcus aureus USA400 MW2 infected Balb/c mouse assessed as reduction of bacterial survival in liver at 5.2 mg, ip bid administered for 4.5 days followed by bacterial infection measured after 5 days; format: functional; procedure, shortened: as §1
Staphylococcus aureus [6] = experiment: Antibacterial activity against Staphylococcus aureus USA400 MW2 infected Balb/c mouse assessed as reduction of bacterial survival in kidney at 1.3 mg, ip bid administered for 4.5 days followed by bacterial infection measured after 5 days; format: functional, organism-based; procedure, shortened: as §1
Staphylococcus aureus [7] = experiment: Antibacterial activity against Staphylococcus aureus Mu50 infected Balb/c mouse assessed as reduction of bacterial survival in kidney at 1.3 mg, ip bid administered for 4.5 days followed by bacterial infection measured after 5 days; format: functional
Staphylococcus aureus [8] = experiment: Antibacterial activity against Staphylococcus aureus Mu50 infected Balb/c mouse assessed as reduction of bacterial survival in liver at 5.2 mg, ip bid for 4.5 days administered for 4.5 days followed by bacterial infection measured after 5 days; format: functional
Staphylococcus aureus [9] = experiment: Antibacterial activity against Staphylococcus aureus USA400 MW2 infected Balb/c mouse assessed as reduction of bacterial survival in liver at 1.3 mg, ip bid administered for 4.5 days followed by bacterial infection measured after 5 days; format: functional; procedure, shortened: as §1
[10] = target: T1, 4,4'-diapophytoene desaturase (4,4'-diaponeurosporene-forming) (Staphylococcus aureus (strain Newman), UniProt O07855); experiment: Inhibition of Staphylococcus aureus Newman 6His-tagged CrtN expressed in Escherichia coli BL21(DE3) using diapophytoene as substrate assessed as pigment formation after overnight incubation by spectrophotometric method; parameters: species or system Staphylococcus aureus subsp. aureus str. Newman
T1 sequence (O07855 whole entry): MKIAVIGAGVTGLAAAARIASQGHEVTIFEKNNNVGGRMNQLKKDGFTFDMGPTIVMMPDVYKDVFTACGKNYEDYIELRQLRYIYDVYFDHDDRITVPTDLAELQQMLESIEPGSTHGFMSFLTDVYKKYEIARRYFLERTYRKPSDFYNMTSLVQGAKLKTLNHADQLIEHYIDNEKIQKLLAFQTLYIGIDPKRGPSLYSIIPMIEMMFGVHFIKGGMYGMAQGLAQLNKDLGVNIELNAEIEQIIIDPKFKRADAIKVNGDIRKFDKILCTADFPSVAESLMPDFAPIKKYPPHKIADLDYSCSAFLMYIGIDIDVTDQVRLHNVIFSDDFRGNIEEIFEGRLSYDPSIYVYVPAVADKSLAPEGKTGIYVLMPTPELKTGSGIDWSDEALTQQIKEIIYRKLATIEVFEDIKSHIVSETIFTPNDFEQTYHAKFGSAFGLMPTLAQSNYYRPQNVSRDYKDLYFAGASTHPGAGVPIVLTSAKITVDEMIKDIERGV
Procedure, shortened: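 Lysate of E. coli BL21(DE3) expressing 6His-CrtN (IPTG 0.5 mM, 16 °C overnight), ~1.41 mg CrtN per reaction, with diapophytoene–phosphatidylcholine emulsion in 0.02 M HEPES pH 7.5 plus FAD. Anaerobic via glucose oxidase 20 U/mL, catalase 20000 U/mL, glucose 2 mM (final). Started with lysate, overnight at 37 °C; triplicate.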

[11] = Aqueous solubility of the compound by HPLC method; format: physicochemical
Procedure, shortened: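 Calibration with standards at 50, 100, 200, 400 and 800 µg/mL in methanol (peak area vs concentration). 10 mg solid stirred in 1 mL pure water for 24 h, more added if still clear; syringe-filtered, 10 µL injected; solubility read from calibration curve.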

[12] = target: T2, 4,4'-diapophytoene desaturase (4,4'-diaponeurosporene-forming) (Staphylococcus aureus (strain Newman)) (UniProt O07855); details: Staphylococcus aureus subsp. aureus str. Newman; 100 uM
T2 sequence (whole entry): T1 sequence (O07855 whole entry)

Trichophyton verrucosum = experiment: Antifungal activity against Trichophyton verrucosum measured after 7 days by serial dilution method; format: functional
Procedure, shortened: (§2)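 Broth serial dilution MIC per NCCLS in RPMI 1640 buffered with 0.165 M MOPS; compounds in DMSO diluted in medium. Dermatophytes incubated at 28 °C, read at 7 days. MIC taken as lowest concentration giving ≥80% growth inhibition versus control (turbidity).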

Nannizzia gypsea = experiment: Antifungal activity against Microsporum gypseum measured after 7 days by serial dilution method; format: functional; procedure, shortened: as §2
[13] = system: Trichophyton mentagrophytes; experiment: Antifungal activity against Trichophyton mentagrophytes measured after 7 days by serial dilution method; format: functional; procedure, shortened: as §2
Trichophyton rubrum = experiment: Antifungal activity against Trichophyton rubrum measured after 7 days by serial dilution method; format: functional; procedure, shortened: as §2

Structure (SMILES): C/C=C/CN(C)Cc1cccc2ccoc12
- pIC50 (Staphylococcus aureus [1]): < 6.00

Structure (SMILES): CN(C/C=C/c1ccc(F)cc1)Cc1cccc2ccoc12
- pIC50 (Staphylococcus aureus [1]): 7.51

Structure (SMILES): CN(CC#Cc1ccccc1)Cc1cccc2ccoc12
- pIC50 (Staphylococcus aureus [1]): 6.78

Structure (SMILES): O=P([O-])([O-])C(CCCc1cccc(Cc2ccccc2)c1)S(=O)(=O)[O-].[K+].[K+].[K+] (stereo not given)
- Activity (Staphylococcus aureus [2]): 1.14 deltalog10CFU
- Activity (Staphylococcus aureus [3]): 0.3 deltalog10CFU
- Activity (Staphylococcus aureus [4]): 1.87 deltalog10CFU
- Activity (Staphylococcus aureus [5]): 1.58 deltalog10CFU
- Activity (Staphylococcus aureus [6]): Active
- Activity (Staphylococcus aureus [7]): 0.25 deltalog10CFU
- Activity (Staphylococcus aureus [8]): 2.84 deltalog10CFU
- Activity (Staphylococcus aureus [9]): 0.25 deltalog10CFU

Structure (SMILES): Cc1ccc(/C=C/CN(C)Cc2cccc3ccoc23)cc1
- pIC50 (Staphylococcus aureus [1]): 7.45

Structure (SMILES): CN(C/C=C/c1cccc(F)c1)Cc1cccc2ccoc12
- pIC50 (Staphylococcus aureus [1]): 6.29

Structure (SMILES): CCN(C/C=C/c1ccccc1)Cc1cccc2ccoc12
- pIC50 (Staphylococcus aureus [1]): < 6.00

Structure (SMILES): CN(CC/C=C/c1ccccc1)Cc1cccc2ccoc12
- pIC50 (Staphylococcus aureus [1]): < 6.00

Structure (SMILES): COc1ccc(/C=C/CN(C)Cc2cccc3ccoc23)cc1.Cl
- pIC50 [10]: 6.17
- pIC50 (Staphylococcus aureus [1]): 7.96
- solubility [11]: 19700 µg/mL

Structure (SMILES): CN(C/C=C/c1ccc(Br)cc1)Cc1cccc2ccoc12.Cl
- pIC50 [10]: 6.45
- pIC50 (Staphylococcus aureus [1]): 8.19
- solubility [11]: 3900 µg/mL

Structure (SMILES): CN(C/C=C/c1ccc(C(C)(C)C)cc1)Cc1cccc2ccoc12
- pIC50 (Staphylococcus aureus [1]): 7.33

Structure (SMILES): CN(C/C=C/c1ccccc1)Cc1cccc2ccccc12
- inhibition [12]: Active

Structure (SMILES): CN(C/C=C/c1ccccc1)Cc1cccc2ccoc12
- pIC50 (Staphylococcus aureus [1]): 6.61

Structure (SMILES): C(=C\c1ccccc1)/CNCc1cccc2ccoc12
- pIC50 (Staphylococcus aureus [1]): < 6.00

Structure (SMILES): CN(C/C=C/c1ccc([N+](=O)[O-])cc1)Cc1cccc2ccoc12
- pIC50 (Staphylococcus aureus [1]): 7.14

Structure (SMILES): CC(C)N(C/C=C/c1ccccc1)Cc1cccc2ccoc12
- pIC50 (Staphylococcus aureus [1]): < 6.00

Structure (SMILES): OC(Cn1cncn1)(Cn1cncn1)c1ccc(F)cc1F [FLUCONAZOLE]
- MIC=<80 (Trichophyton verrucosum): 2 µg/mL (≈ 6.53 µM)
- MIC=<80 (Nannizzia gypsea): 8 µg/mL (≈ 26.1 µM)
- MIC=<80 [13]: 2 µg/mL (≈ 6.53 µM)
- MIC=<80 (Trichophyton rubrum): 1 µg/mL (≈ 3.27 µM)

Structure (SMILES): CN(C/C=C/c1ccc(Cl)cc1)Cc1cccc2ccoc12.Cl
- pIC50 [10]: 6.66
- pIC50 (Staphylococcus aureus [1]): 8.21
- solubility [11]: 7400 µg/mL

Structure (SMILES): CN(C/C=C/c1ccc2ccccc2c1)Cc1cccc2ccoc12
- pIC50 (Staphylococcus aureus [1]): 7.77

Structure (SMILES): CN(C/C=C/c1ccccc1F)Cc1cccc2ccoc12
- pIC50 (Staphylococcus aureus [1]): 6.54

Structure (SMILES): CN(Cc1cccc2ccoc12)C[C@@H]1C[C@H]1c1ccccc1
- pIC50 (Staphylococcus aureus [1]): < 6.00

Structure (SMILES): CN(C/C=C/C1CCCC1)Cc1cccc2ccoc12
- pIC50 (Staphylococcus aureus [1]): < 6.00

Structure (SMILES): CC(=O)N1CCN(c2ccc(OCC3COC(Cn4ccnc4)(c4ccc(Cl)cc4Cl)O3)cc2)CC1 (stereo not given) [KETOCONAZOLE]
- MIC80 (lowest concentration giving ≥80% growth inhibition) (Trichophyton verrucosum): 0.0625 µg/mL (≈ 0.118 µM)
- MIC80 (lowest concentration giving ≥80% growth inhibition) (Nannizzia gypsea): 2 µg/mL (≈ 3.76 µM)
- MIC=<80 [13]: 0.0625 µg/mL (≈ 0.118 µM)
- MIC80 (Trichophyton rubrum): 0.5 µg/mL (≈ 0.941 µM)

Structure (SMILES): CN(CCCc1ccccc1)Cc1cccc2ccoc12
- pIC50 (Staphylococcus aureus [1]): < 6.00

Structure (SMILES): CN(C/C=C/C1CCCCC1)Cc1cccc2ccoc12
- pIC50 (Staphylococcus aureus [1]): < 6.00

Structure (SMILES): CN(C/C=C/c1ccccc1)Cc1cccc2occc12
- pIC50 (Staphylococcus aureus [1]): 6.12

Structure (SMILES): CN(C/C=C/c1cccc([N+](=O)[O-])c1)Cc1cccc2ccoc12
- pIC50 (Staphylococcus aureus [1]): < 6.00

Structure (SMILES): C/C(=C\c1ccccc1)CN(C)Cc1cccc2ccoc12
- pIC50 (Staphylococcus aureus [1]): < 6.00

Structure (SMILES): CN(C/C=C/c1ccco1)Cc1cccc2ccoc12
- pIC50 (Staphylococcus aureus [1]): < 6.00

Structure (SMILES): CN(C/C=C/c1ccccc1[N+](=O)[O-])Cc1cccc2ccoc12
- pIC50 (Staphylococcus aureus [1]): < 6.00

Structure (SMILES): CN(C/C=C/c1cccc2ccccc12)Cc1cccc2ccoc12
- pIC50 (Staphylococcus aureus [1]): 6.05

Structure (SMILES): CN(C/C=C/c1ccc(Cl)cc1Cl)Cc1cccc2ccoc12.Cl
- pIC50 [10]: 6.13
- pIC50 (Staphylococcus aureus [1]): 8.09
- solubility [11]: 7200 µg/mL

Structure (SMILES): C[C@@H](c1ncncc1F)[C@](O)(Cn1cncn1)c1ccc(F)cc1F [VORICONAZOLE]
- MIC80 (lowest concentration giving ≥80% growth inhibition) (Trichophyton verrucosum): 0.03125 µg/mL (≈ 0.0895 µM)
- MIC80 (lowest concentration giving ≥80% growth inhibition) (Nannizzia gypsea): 0.25 µg/mL (≈ 0.716 µM)
- MIC=<80 [13]: 0.03125 µg/mL (≈ 0.0895 µM)
- MIC80 (Trichophyton rubrum): 0.03125 µg/mL (≈ 0.0895 µM)

Structure (SMILES): Cc1cccc(/C=C/CN(C)Cc2cccc3ccoc23)c1
- pIC50 (Staphylococcus aureus [1]): < 6.00

Structure (SMILES): CN(C/C=C/C=C/c1ccccc1)Cc1cccc2ccoc12
- pIC50 (Staphylococcus aureus [1]): 8.38

Structure (SMILES): COC(=O)c1ccc(/C=C/CN(C)Cc2cccc3ccoc23)cc1
- pIC50 (Staphylococcus aureus [1]): 7.77
